Laboratory results taken from ChEMBL document CHEMBL2390844, “Evaluation of bioactivities of chlorokojic acid derivatives against dermatophytes couplet with cytotoxicity” (Bioorg Med Chem Lett, 2013).
In brackets after ≈: the same amount, converted by molar mass.

Legend:
[1] = Antidermatophytic activity against Trichophyton mentagrophytes var. erinacei isolate after 7 days by broth microdilution method; format: functional; conditions: Arthroderma benhamiae
How it was run: (§1)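 Broth microdilution per CLSI in RPMI 1640 with L-glutamine, no bicarbonate, buffered to pH 7.0 with 0.165 M MOPS, filter-sterilized. Test dilution series 128-0.0625 μg mL⁻¹; sterility and growth (inoculum) controls on each plate. Wells inoculated, incubated 28°C for 7 days, read visually with an inverted mirror; MIC recorded. Triplicate.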

[2] = Cytotoxicity against human MRC5 cells; format: cell-based; conditions: read-out: MNCC
How it was run: (§2)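 Maximum non-toxic concentration (MNTC) determined in HeLa and MRC-5 cells by a previously described method, based on cellular morphological alteration.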

[3] = test system: Nannizzia gypsea; experiment: Antidermatophytic activity against Microsporum gypseum isolate after 7 days by broth microdilution method; format: functional; conditions: 168 h; how it was run: as §1
[4] = Antidermatophytic activity against Trichophyton mentagrophytes var. erinacei NCPF 375 after 7 days by broth microdilution method; format: functional; conditions: Arthroderma benhamiae; how it was run: as §1
[5] = test system: Epidermophyton floccosum; experiment: Antidermatophytic activity against Epidermophyton floccosum isolate after 7 days by broth microdilution method; format: functional; conditions: 168 h; how it was run: as §1
[6] = test system: Epidermophyton floccosum; experiment: Antidermatophytic activity against Epidermophyton floccosum RSKK 3027 after 7 days by broth microdilution method; format: functional; conditions: RSKK 3027, 168 h; how it was run: as §1
[7] = test system: Nannizzia gypsea; experiment: Antidermatophytic activity against Microsporum gypseum NCPF 580 after 7 days by broth microdilution method; format: functional; conditions: NCPF 580, 168 h; how it was run: as §1
[8] = Cytotoxicity against human HeLa cells; format: cell-based; conditions: read-out: MNCC; how it was run: as §2

SMILES	MIC [1]	MNTC [2]	MIC [3]	MIC [4]	MIC [5]	MIC [6]	MIC [7]	MNTC [8]
O=c1cc(CCl)oc(CN2CCN(c3ccccc3F)CC2)c1O	16 µg/mL (≈ 45.4 µM)	≥ 128 µg/mL	16 µg/mL (≈ 45.4 µM)	8 µg/mL (≈ 22.7 µM)	32 µg/mL (≈ 90.7 µM)	16 µg/mL (≈ 45.4 µM)	8 µg/mL (≈ 22.7 µM)	
O=c1cc(CCl)oc(CN2CC=C(c3ccccc3)CC2)c1O	16 µg/mL (≈ 48.2 µM)	≥ 256 µg/mL	16 µg/mL (≈ 48.2 µM)	8 µg/mL (≈ 24.1 µM)	16 µg/mL (≈ 48.2 µM)	8 µg/mL (≈ 24.1 µM)	8 µg/mL (≈ 24.1 µM)	≥ 256 µg/mL
O=c1cc(CCl)oc(CN2CCN(CC3CCCCC3)CC2)c1O	8 µg/mL (≈ 22.5 µM)	≥ 512 µg/mL	8 µg/mL (≈ 22.5 µM)	4 µg/mL (≈ 11.3 µM)	8 µg/mL (≈ 22.5 µM)	4 µg/mL (≈ 11.3 µM)	4 µg/mL (≈ 11.3 µM)	≥ 256 µg/mL
O=C(C1CCCCC1)N1CCN(Cc2oc(CCl)cc(=O)c2O)CC1	16 µg/mL (≈ 43.4 µM)	≥ 128 µg/mL	32 µg/mL (≈ 86.8 µM)	8 µg/mL (≈ 21.7 µM)	32 µg/mL (≈ 86.8 µM)	16 µg/mL (≈ 43.4 µM)	16 µg/mL (≈ 43.4 µM)	≥ 128 µg/mL
COC1=CC(=O)C[C@@H](C)[C@]12Oc1c(Cl)c(OC)cc(OC)c1C2=O [GRISEOFULVIN]	1 µg/mL (≈ 2.83 µM)		1 µg/mL (≈ 2.83 µM)	0.5 µg/mL (≈ 1.42 µM)	1 µg/mL (≈ 2.83 µM)	0.5 µg/mL (≈ 1.42 µM)	0.5 µg/mL (≈ 1.42 µM)	
O=C(OCc1ccccc1)N1CCN(Cc2oc(CCl)cc(=O)c2O)CC1	8 µg/mL (≈ 20.4 µM)	≥ 128 µg/mL	8 µg/mL (≈ 20.4 µM)	4 µg/mL (≈ 10.2 µM)	8 µg/mL (≈ 20.4 µM)	4 µg/mL (≈ 10.2 µM)	4 µg/mL (≈ 10.2 µM)	≥ 256 µg/mL
Cc1cccc(N2CCN(Cc3oc(CCl)cc(=O)c3O)CC2)c1C	8 µg/mL (≈ 22 µM)	≥ 256 µg/mL	16 µg/mL (≈ 44.1 µM)	4 µg/mL (≈ 11 µM)	16 µg/mL (≈ 44.1 µM)	8 µg/mL (≈ 22 µM)	8 µg/mL (≈ 22 µM)	≥ 256 µg/mL
O=c1cc(CCl)oc(CN2CCN(Cc3ccc(Cl)cc3)CC2)c1O	8 µg/mL (≈ 20.9 µM)	≥ 128 µg/mL	8 µg/mL (≈ 20.9 µM)	4 µg/mL (≈ 10.4 µM)	8 µg/mL (≈ 20.9 µM)	4 µg/mL (≈ 10.4 µM)	4 µg/mL (≈ 10.4 µM)	≥ 128 µg/mL
Cc1cccc(CN2CCN(Cc3oc(CCl)cc(=O)c3O)CC2)c1	16 µg/mL (≈ 44.1 µM)	≥ 512 µg/mL	32 µg/mL (≈ 88.2 µM)	16 µg/mL (≈ 44.1 µM)	32 µg/mL (≈ 88.2 µM)	16 µg/mL (≈ 44.1 µM)	16 µg/mL (≈ 44.1 µM)	≥ 512 µg/mL
O=c1cc(CCl)oc(CN2CCN(Cc3cc(F)ccc3F)CC2)c1O	8 µg/mL (≈ 20.8 µM)	≥ 256 µg/mL	8 µg/mL (≈ 20.8 µM)	4 µg/mL (≈ 10.4 µM)	8 µg/mL (≈ 20.8 µM)	4 µg/mL (≈ 10.4 µM)	4 µg/mL (≈ 10.4 µM)	≥ 256 µg/mL
O=c1cc(CCl)oc(CN2CCN(Cc3ccc(C(F)(F)F)cc3)CC2)c1O	8 µg/mL (≈ 19.2 µM)	≥ 512 µg/mL	8 µg/mL (≈ 19.2 µM)	4 µg/mL (≈ 9.6 µM)	8 µg/mL (≈ 19.2 µM)	4 µg/mL (≈ 9.6 µM)	4 µg/mL (≈ 9.6 µM)	≥ 512 µg/mL
O=c1cc(CCl)oc(CN2CCN(C3CCCCC3)CC2)c1O	16 µg/mL (≈ 46.9 µM)	≥ 512 µg/mL	32 µg/mL (≈ 93.9 µM)	16 µg/mL (≈ 46.9 µM)	32 µg/mL (≈ 93.9 µM)	16 µg/mL (≈ 46.9 µM)	16 µg/mL (≈ 46.9 µM)	≥ 512 µg/mL
O=c1cc(CCl)oc(CN2CC=C(c3ccc(F)cc3)CC2)c1O	16 µg/mL (≈ 45.7 µM)	≥ 256 µg/mL	16 µg/mL (≈ 45.7 µM)	16 µg/mL (≈ 45.7 µM)	16 µg/mL (≈ 45.7 µM)	16 µg/mL (≈ 45.7 µM)	16 µg/mL (≈ 45.7 µM)	≥ 256 µg/mL
CCC(C)n1ncn(-c2ccc(N3CCN(c4ccc(OCC5COC(Cn6cncn6)(c6ccc(Cl)cc6Cl)O5)cc4)CC3)cc2)c1=O (stereo not drawn) [ITRACONAZOLE]	0.5 µg/mL (≈ 0.709 µM)		0.25 µg/mL (≈ 0.354 µM)	0.25 µg/mL (≈ 0.354 µM)	0.25 µg/mL (≈ 0.354 µM)	0.125 µg/mL (≈ 0.177 µM)	0.125 µg/mL (≈ 0.177 µM)	
O=c1cc(CCl)oc(CN2CCN(c3ccc(F)cc3)CC2)c1O	8 µg/mL (≈ 22.7 µM)	≥ 128 µg/mL	16 µg/mL (≈ 45.4 µM)	8 µg/mL (≈ 22.7 µM)	16 µg/mL (≈ 45.4 µM)	8 µg/mL (≈ 22.7 µM)	8 µg/mL (≈ 22.7 µM)	
O=c1cc(CCl)oc(CN2CCN(c3ccc([N+](=O)[O-])cc3)CC2)c1O	32 µg/mL (≈ 84.3 µM)	≥ 512 µg/mL	32 µg/mL (≈ 84.3 µM)	16 µg/mL (≈ 42.1 µM)	32 µg/mL (≈ 84.3 µM)	16 µg/mL (≈ 42.1 µM)	16 µg/mL (≈ 42.1 µM)	≥ 512 µg/mL
O=c1cc(CCl)oc(CN2CCN(Cc3ccccc3)CC2)c1O	32 µg/mL (≈ 91.7 µM)	≥ 512 µg/mL	32 µg/mL (≈ 91.7 µM)	16 µg/mL (≈ 45.9 µM)	32 µg/mL (≈ 91.7 µM)	16 µg/mL (≈ 45.9 µM)	16 µg/mL (≈ 45.9 µM)	≥ 512 µg/mL
O=c1cc(CCl)oc(CN2CC=C(c3ccc(Cl)cc3)CC2)c1O	8 µg/mL (≈ 21.8 µM)	≥ 256 µg/mL	8 µg/mL (≈ 21.8 µM)	8 µg/mL (≈ 21.8 µM)	8 µg/mL (≈ 21.8 µM)	8 µg/mL (≈ 21.8 µM)	8 µg/mL (≈ 21.8 µM)	≥ 256 µg/mL
O=c1cc(CCl)oc(CN2CCN(c3ccccc3)CC2)c1O	16 µg/mL (≈ 47.8 µM)	≥ 256 µg/mL	8 µg/mL (≈ 23.9 µM)	8 µg/mL (≈ 23.9 µM)	8 µg/mL (≈ 23.9 µM)	4 µg/mL (≈ 11.9 µM)	8 µg/mL (≈ 23.9 µM)	≥ 256 µg/mL
Cc1ccc(N2CCN(Cc3oc(CCl)cc(=O)c3O)CC2)cc1	8 µg/mL (≈ 22.9 µM)	≥ 64 µg/mL	8 µg/mL (≈ 22.9 µM)	4 µg/mL (≈ 11.5 µM)	8 µg/mL (≈ 22.9 µM)	4 µg/mL (≈ 11.5 µM)	4 µg/mL (≈ 11.5 µM)	≥ 64 µg/mL
CC(=O)c1ccc(N2CCN(Cc3oc(CCl)cc(=O)c3O)CC2)cc1	16 µg/mL (≈ 42.5 µM)	≥ 512 µg/mL	16 µg/mL (≈ 42.5 µM)	16 µg/mL (≈ 42.5 µM)	16 µg/mL (≈ 42.5 µM)	16 µg/mL (≈ 42.5 µM)	16 µg/mL (≈ 42.5 µM)	≥ 512 µg/mL
Cc1ccccc1N1CCN(Cc2oc(CCl)cc(=O)c2O)CC1	16 µg/mL (≈ 45.9 µM)	≥ 128 µg/mL	32 µg/mL (≈ 91.7 µM)	8 µg/mL (≈ 22.9 µM)	32 µg/mL (≈ 91.7 µM)	16 µg/mL (≈ 45.9 µM)	16 µg/mL (≈ 45.9 µM)	≥ 128 µg/mL
O=c1cc(CCl)oc(CN2CCN(c3ccc(C(F)(F)F)cc3)CC2)c1O	64 µg/mL (≈ 159 µM)	≥ 128 µg/mL	64 µg/mL (≈ 159 µM)	32 µg/mL (≈ 79.4 µM)	64 µg/mL (≈ 159 µM)	32 µg/mL (≈ 79.4 µM)	32 µg/mL (≈ 79.4 µM)	
CN(C/C=C/C#CC(C)(C)C)Cc1cccc2ccccc12 [TERBINAFINE]	0.25 µg/mL (≈ 0.858 µM)		0.5 µg/mL (≈ 1.72 µM)	0.125 µg/mL (≈ 0.429 µM)	0.5 µg/mL (≈ 1.72 µM)	0.25 µg/mL (≈ 0.858 µM)	0.25 µg/mL (≈ 0.858 µM)	
N#CC1(c2ccccc2)CCN(Cc2oc(CCl)cc(=O)c2O)CC1	32 µg/mL (≈ 89.2 µM)	≥ 256 µg/mL	32 µg/mL (≈ 89.2 µM)	16 µg/mL (≈ 44.6 µM)	32 µg/mL (≈ 89.2 µM)	16 µg/mL (≈ 44.6 µM)	16 µg/mL (≈ 44.6 µM)	≥ 256 µg/mL
O=c1cc(CCl)occ1O	8 µg/mL (≈ 49.8 µM)	≥ 256 µg/mL	4 µg/mL (≈ 24.9 µM)	4 µg/mL (≈ 24.9 µM)	16 µg/mL (≈ 99.7 µM)	8 µg/mL (≈ 49.8 µM)	2 µg/mL (≈ 12.5 µM)	≥ 256 µg/mL
O=c1cc(CCl)oc(CN2CCN(Cc3cccc(C(F)(F)F)c3)CC2)c1O	8 µg/mL (≈ 19.2 µM)	≥ 512 µg/mL	8 µg/mL (≈ 19.2 µM)	4 µg/mL (≈ 9.6 µM)	8 µg/mL (≈ 19.2 µM)	4 µg/mL (≈ 9.6 µM)	4 µg/mL (≈ 9.6 µM)	≥ 512 µg/mL
O=c1cc(CCl)oc(CN2CCN(Cc3c(Cl)cccc3Cl)CC2)c1O	8 µg/mL (≈ 19.2 µM)	≥ 512 µg/mL	8 µg/mL (≈ 19.2 µM)	4 µg/mL (≈ 9.58 µM)	8 µg/mL (≈ 19.2 µM)	4 µg/mL (≈ 9.58 µM)	4 µg/mL (≈ 9.58 µM)	≥ 256 µg/mL
Cc1ccccc1CN1CCN(Cc2oc(CCl)cc(=O)c2O)CC1	32 µg/mL (≈ 88.2 µM)	≥ 512 µg/mL	32 µg/mL (≈ 88.2 µM)	16 µg/mL (≈ 44.1 µM)	32 µg/mL (≈ 88.2 µM)	16 µg/mL (≈ 44.1 µM)	16 µg/mL (≈ 44.1 µM)	≥ 512 µg/mL
